Measured values as given in ChEMBL document CHEMBL4130613, “Identification and Proposed Relative and Absolute Configurations of Niphimycins C-E from the Marine-Derived Streptomyces sp. IMB7-145 by Genomic Analysis” (J Nat Prod, 2018).
pIC50: −log10 of the molar value. Values after ≈ are worked out from the molar mass of the structure shown. Active and inactive are the calls of the source. No cut-off for these calls is given here.

Key:
[1] = test system: Staphylococcus epidermidis; assay: Antibacterial activity against methicillin-resistant Staphylococcus epidermidis 12-8 after 18 hrs by agar dilution method; assay type: functional
[2] = test system: Staphylococcus aureus; assay: Antibacterial activity against methicillin-resistant Staphylococcus aureus ATCC 33591 after 18 hrs by agar dilution method; assay type: functional
[3] = test system: Staphylococcus aureus; assay: Antibacterial activity against methicillin-resistant Staphylococcus aureus 12-33 after 18 hrs by agar dilution method; assay type: functional
[4] = test system: Enterococcus faecalis; assay: Antibacterial activity against vancomycin-resistant Enterococcus faecalis ATCC 51299 after 18 hrs by agar dilution method; assay type: functional
[5] = test system: Enterococcus faecalis; assay: Antibacterial activity against vancomycin-resistant Enterococcus faecalis 09-9 after 18 hrs by agar dilution method; assay type: functional
[6] = test system: Enterococcus faecium; assay: Antibacterial activity against vancomycin-resistant Enterococcus faecium ATCC 700221 after 18 hrs by agar dilution method; assay type: functional
[7] = test system: Enterococcus faecium; assay: Antibacterial activity against vancomycin-resistant Enterococcus faecium 12-1 after 18 hrs by agar dilution method; assay type: functional
[8] = test system: Candida albicans; assay: Antifungal activity against Candida albicans ATCC 10231 after 18 hrs by agar dilution method; assay type: functional; conditions: ATCC 10231, 18 h
[9] = test system: Escherichia coli; assay: Antibacterial activity against extended-spectrum beta-lactamase-negative Escherichia coli ATCC 25922 after 18 hrs by agar dilution method; assay type: functional; conditions: ATCC 25922, 18 h
[10] = test system: Escherichia coli; assay: Antibacterial activity against extended-spectrum beta-lactamase-negative Escherichia coli 1515 after 18 hrs by agar dilution method; assay type: functional; conditions: Escherichia coli, 1515, 18 h
[11] = test system: Escherichia coli; assay: Antibacterial activity against extended-spectrum beta-lactamase-negative Escherichia coli 12-14 after 18 hrs by agar dilution method; assay type: functional; conditions: 12-14, 18 h
[12] = test system: Escherichia coli; assay: Antibacterial activity against extended-spectrum beta-lactamase-positive Escherichia coli 12-15 after 18 hrs by agar dilution method; assay type: functional; conditions: 12-15, 18 h
[13] = test system: Klebsiella pneumoniae; assay: Antibacterial activity against extended-spectrum beta-lactamase-positive Klebsiella pneumoniae ATCC 700603 after 18 hrs by agar dilution method; assay type: functional; conditions: Klebsiella pneumoniae, 700603, 18 h
[14] = test system: Klebsiella pneumoniae; assay: Antibacterial activity against extended-spectrum beta-lactamase-negative Klebsiella pneumoniae 7 after 18 hrs by agar dilution method; assay type: functional; conditions: Klebsiella pneumoniae, 7, 18 h
[15] = test system: Klebsiella pneumoniae; assay: Antibacterial activity against NDM-1 positive Klebsiella pneumoniae ATCC BAA-2146 after 18 hrs by agar dilution method; assay type: functional; conditions: ATCC BAA-2146, 18 h
[16] = test system: Klebsiella pneumoniae; assay: Antibacterial activity against extended-spectrum beta-lactamase-negative Klebsiella pneumoniae 12-4 after 18 hrs by agar dilution method; assay type: functional; conditions: 12-4, 18 h
[17] = test system: Klebsiella pneumoniae; assay: Antibacterial activity against extended-spectrum beta-lactamase-positive Klebsiella pneumoniae 12-8 after 18 hrs by agar dilution method; assay type: functional; conditions: 12-8, 18 h
[18] = test system: Pseudomonas aeruginosa; assay: Antibacterial activity against Pseudomonas aeruginosa ATCC 27853 after 18 hrs by agar dilution method; assay type: functional; conditions: ATCC 27853, 18 h
[19] = test system: Pseudomonas aeruginosa; assay: Antibacterial activity against Pseudomonas aeruginosa PAO1 after 18 hrs by agar dilution method; assay type: functional; conditions: PAO1, 18 h
[20] = test system: Pseudomonas aeruginosa; assay: Antibacterial activity against Pseudomonas aeruginosa 12-16 after 18 hrs by agar dilution method; assay type: functional; conditions: 12-16, 18 h
[21] = test system: Acinetobacter calcoaceticus; assay: Antibacterial activity against Acinetobacter calcoaceticus ATCC 19606 after 18 hrs by agar dilution method; assay type: functional; conditions: ATCC 19606, 18 h
[22] = test system: Enterobacter cloacae; assay: Antibacterial activity against Enterobacter cloacae ATCC 43560 after 18 hrs by agar dilution method; assay type: functional; conditions: ATCC 43560, 18 h
[23] = test system: Klebsiella aerogenes; assay: Antibacterial activity against Enterobacter aerogenes ATCC 13048 after 18 hrs by agar dilution method; assay type: functional; conditions: ATCC 13048, 18 h
[24] = test system: Serratia marcescens; assay: Antibacterial activity against Serratia marcescens ATCC 21074 after 18 hrs by agar dilution method; assay type: functional; conditions: ATCC 21074, 18 h
[25] = test system: Morganella morganii; assay: Antibacterial activity against Morganella morganii ATCC 25830 after 18 hrs by agar dilution method; assay type: functional; conditions: ATCC 25830, 18 h
[26] = test system: Providencia rettgeri; assay: Antibacterial activity against Providencia rettgeri ATCC 31052 after 18 hrs by agar dilution method; assay type: functional; conditions: ATCC 31052, 18 h
[27] = test system: Proteus vulgaris; assay: Antibacterial activity against Proteus vulgaris ATCC 29905 after 18 hrs by agar dilution method; assay type: functional; conditions: ATCC 29905, 18 h
[28] = test system: Proteus mirabilis; assay: Antibacterial activity against Proteus mirabilis 12-6 after 18 hrs by agar dilution method; assay type: functional; conditions: 12-6, 18 h
[29] = test system: Stenotrophomonas maltophilia; assay: Antibacterial activity against Stenotrophomonas maltophilia ATCC 13636 after 18 hrs by agar dilution method; assay type: functional; conditions: ATCC 13636, 18 h
[30] = test system: Citrobacter freundii; assay: Antibacterial activity against Citrobacter freundii ATCC 43864 after 18 hrs by agar dilution method; assay type: functional; conditions: ATCC 43864, 18 h
[31] = test system: HeLa; assay: Cytotoxicity against human HeLa cells after 48 hrs by SRB assay; assay type: functional, cell-based
Method in brief: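 HeLa human cervical carcinoma cells obtained from ATCC. Cytotoxicity was read by sulforhodamine B staining following an earlier published protocol, with doxorubicin hydrochloride as positive control. Values are reported as IC50.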

| Structure (SMILES) | Activity [1] | Activity [2] | Activity [3] | Activity [4] | Activity [5] | Activity [6] | Activity [7] | MIC [8] [µg/mL] | MIC [9] [µg/mL] | MIC [10] [µg/mL] | MIC [11] [µg/mL] | MIC [12] [µg/mL] | MIC [13] [µg/mL] | MIC [14] [µg/mL] | MIC [15] [µg/mL] | MIC [16] [µg/mL] | MIC [17] [µg/mL] | MIC [18] [µg/mL] | MIC [19] [µg/mL] | MIC [20] [µg/mL] | further results |
| --- | --- | --- | --- | --- | --- | --- | --- | --- | --- | --- | --- | --- | --- | --- | --- | --- | --- | --- | --- | --- | --- |
| CNC(=N)NCCC/C=C/CCC[C@H](C)C[C@H](C)[C@H]1OC(=O)[C@H](C)[C@H](O)/C=C/[C@H](C)[C@H](O)C[C@H](O)[C@H](C)[C@@H](O)CC[C@H](C)[C@H](O)C[C@]2(O)O[C@H](C[C@@H](OC(=O)CC(=O)O)C[C@H](O)C[C@@H](O)[C@H](C)[C@H](O)/C=C/C=C/[C@@H]1C)C[C@H](OC(=O)CC(=O)O)[C@H]2O | Active | Active | Active | Active | Active | Active | Active | 8 to 32 (≈ 6.51 to 26 µM) | > 64 | > 64 | > 64 | > 64 | > 64 | > 64 | > 64 | > 64 | > 64 | > 64 | > 64 | > 64 | MIC [21]: > 64 µg/mL; MIC [22]: > 64 µg/mL; MIC [23]: > 64 µg/mL; MIC [24]: > 64 µg/mL; MIC [25]: > 64 µg/mL; MIC [26]: > 64 µg/mL; MIC [27]: > 64 µg/mL; MIC [28]: > 64 µg/mL; MIC [29]: > 64 µg/mL; MIC [30]: > 64 µg/mL; pIC50 [31]: 5.05 to 5.52 |
| CNC(=N)NCCC/C=C/CCC[C@H](C)C[C@H](C)[C@@H](O)[C@@H](C)/C=C/C=C/[C@@H](O)[C@@H](C)[C@H](O)C[C@@H](O)C[C@H](O)C[C@@H](O)C[C@H](O)[C@@H](O)C(O)C[C@@H](O)[C@@H](C)CC[C@H](O)[C@@H](C)[C@@H](O)C[C@@H](O)[C@@H](C)/C=C/[C@@H](O)[C@@H](C)C(=O)O (some centres undefined) | Active | Active | Active | Active | Active | Active | Active | 8 to 32 (≈ 7.43 to 29.7 µM) | > 64 | > 64 | > 64 | > 64 | > 64 | > 64 | > 64 | > 64 | > 64 | > 64 | > 64 | > 64 | MIC [21]: > 64 µg/mL; MIC [22]: > 64 µg/mL; MIC [23]: > 64 µg/mL; MIC [24]: > 64 µg/mL; MIC [25]: > 64 µg/mL; MIC [26]: > 64 µg/mL; MIC [27]: > 64 µg/mL; MIC [28]: > 64 µg/mL; MIC [29]: > 64 µg/mL; MIC [30]: > 64 µg/mL; pIC50 [31]: < 5.00 |
| CNC(=N)NCCC/C=C/CCC[C@H](C)C[C@H](C)[C@H]1OC(=O)[C@H](C)[C@H](O)/C=C/[C@H](C)[C@H](O)C[C@H](O)[C@H](C)[C@@H](O)CC[C@H](C)[C@H](O)C[C@]2(O)O[C@H](C[C@@H](O)C[C@H](OC(=O)CC(=O)O)C[C@@H](O)[C@H](C)[C@H](O)/C=C/C=C/[C@@H]1C)C[C@H](OC(=O)CC(=O)O)[C@H]2O | Active | Active | Active | Active | Active | Active | Active | 8 to 32 (≈ 6.51 to 26 µM) | > 64 | > 64 | > 64 | > 64 | > 64 | > 64 | > 64 | > 64 | > 64 | > 64 | > 64 | > 64 | MIC [21]: > 64 µg/mL; MIC [22]: > 64 µg/mL; MIC [23]: > 64 µg/mL; MIC [24]: > 64 µg/mL; MIC [25]: > 64 µg/mL; MIC [26]: > 64 µg/mL; MIC [27]: > 64 µg/mL; MIC [28]: > 64 µg/mL; MIC [29]: > 64 µg/mL; MIC [30]: > 64 µg/mL; pIC50 [31]: < 5.00 |
| CNC(=N)NCCC/C=C/CCC[C@H](C)C[C@H](C)[C@H]1OC(=O)[C@H](C)[C@H](O)/C=C/[C@H](C)[C@H](O)C[C@H](O)[C@H](C)[C@@H](O)CC[C@H](C)[C@H](O)CC(O)[C@H](O)[C@@H](O)C[C@H](O)C[C@@H](O)C[C@H](O)C[C@@H](O)[C@H](C)[C@H](O)/C=C/C=C/[C@@H]1C (some centres undefined) | Active | Active | Active | Active | Active | Active | Active | 8 to 32 (≈ 7.56 to 30.2 µM) | > 64 | > 64 | > 64 | > 64 | > 64 | > 64 | > 64 | > 64 | > 64 | > 64 | > 64 | > 64 | MIC [21]: > 64 µg/mL; MIC [22]: > 64 µg/mL; MIC [23]: > 64 µg/mL; MIC [24]: > 64 µg/mL; MIC [25]: > 64 µg/mL; MIC [26]: > 64 µg/mL; MIC [27]: > 64 µg/mL; MIC [28]: > 64 µg/mL; MIC [29]: > 64 µg/mL; MIC [30]: > 64 µg/mL; pIC50 [31]: < 5.00 |
